Measured values from ChEMBL document CHEMBL3525985, “Regiospecificity and stereospecificity of human UDP-glucuronosyltransferases in the glucuronidation of estriol, 16-epiestriol, 17-epiestriol, and 13-epiestradiol” (Drug Metab Dispos, 2013).
Each block holds one molecule with its values, some of them ahead of it.

Tests used:
Assay type in all cases: ADME
Conditions in all cases: recombinant enzyme
[1] = molecular target: T1, UDP-glucuronosyltransferase 2B7 (Homo sapiens, UniProt P16662); test: Drug metabolism assessed as recombinant human C-terminal His-tagged UGT2B7-mediated 17-epiestriol-17-glucuronide formation at 200 uM after 15 to 60 mins by HPLC analysis in presence of UDPGA
T1 sequence (P16662 whole entry): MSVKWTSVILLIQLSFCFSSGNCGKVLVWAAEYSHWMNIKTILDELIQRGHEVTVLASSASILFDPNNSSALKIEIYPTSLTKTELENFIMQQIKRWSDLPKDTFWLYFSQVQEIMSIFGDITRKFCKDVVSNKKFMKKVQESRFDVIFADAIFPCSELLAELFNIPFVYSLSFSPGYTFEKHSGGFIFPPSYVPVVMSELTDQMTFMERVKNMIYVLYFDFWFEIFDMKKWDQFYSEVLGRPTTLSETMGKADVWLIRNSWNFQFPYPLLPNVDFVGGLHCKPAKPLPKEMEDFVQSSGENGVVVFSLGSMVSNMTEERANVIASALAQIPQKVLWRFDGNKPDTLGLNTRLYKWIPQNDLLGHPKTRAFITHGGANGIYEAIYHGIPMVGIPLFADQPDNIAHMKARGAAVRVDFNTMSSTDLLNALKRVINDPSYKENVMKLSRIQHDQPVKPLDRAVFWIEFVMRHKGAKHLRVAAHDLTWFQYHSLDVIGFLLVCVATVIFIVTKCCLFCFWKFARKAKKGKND
Procedure, shortened: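 Membranes (5 or 50 µg) from insect cells expressing His-tagged UGT2B7, with 200 µM aglycone in 50 mM phosphate pH 7.4, 10 mM MgCl₂, 5 mM UDPGA and 10% DMSO (final), 15–60 min at 37°C. Stopped with perchloric acid on ice, supernatant run on HPLC. Done in triplicate with no-UDPGA controls; rates normalized to relative UGT expression.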

[2] = molecular target: T2, UDP-glucuronosyltransferase 2A1 (Homo sapiens, UniProt P0DTE4); test: Drug metabolism assessed as recombinant human C-terminal His-tagged UGT2A1-mediated 17-epiestriol-17-glucuronide formation at 200 uM after 15 to 60 mins by HPLC analysis in presence of UDPGA
T2 sequence (P0DTE4 whole entry): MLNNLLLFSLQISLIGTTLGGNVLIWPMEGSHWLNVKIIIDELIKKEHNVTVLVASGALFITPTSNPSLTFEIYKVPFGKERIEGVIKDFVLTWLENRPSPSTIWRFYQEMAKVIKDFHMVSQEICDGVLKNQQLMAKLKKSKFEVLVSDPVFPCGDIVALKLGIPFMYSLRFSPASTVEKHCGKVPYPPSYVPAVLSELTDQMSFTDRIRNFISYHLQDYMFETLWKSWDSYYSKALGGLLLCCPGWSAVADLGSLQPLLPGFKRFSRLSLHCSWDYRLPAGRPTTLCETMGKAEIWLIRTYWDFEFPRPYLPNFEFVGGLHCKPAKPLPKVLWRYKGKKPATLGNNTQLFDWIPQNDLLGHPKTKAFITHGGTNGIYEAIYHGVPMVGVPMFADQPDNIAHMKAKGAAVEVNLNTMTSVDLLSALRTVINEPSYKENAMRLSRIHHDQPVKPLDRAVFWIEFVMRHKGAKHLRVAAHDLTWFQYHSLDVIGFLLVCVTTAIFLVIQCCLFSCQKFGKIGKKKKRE
Procedure, shortened: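 Screening at a single substrate concentration of 200 μM, in triplicate. The reaction used 5 or 50 µg of UGT-enriched insect cell membranes in 50 mM phosphate pH 7.4 with 10 mM MgCl₂ and 5 mM UDPGA, 10% final DMSO. Incubation was 15–60 min at 37°C. Perchloric acid stopped the reaction and supernatants were analysed by HPLC. Controls lacked UDPGA. Rates were normalized to relative UGT expression level.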

[3] = molecular target: T3, UDP-glucuronosyltransferase 1A8 (Homo sapiens, UniProt Q9HAW9); test: Drug metabolism assessed as recombinant human C-terminal His-tagged UGT1A8-mediated 16-epiestriol-3-glucuronide formation after 15 to 60 mins by Michaelis-Menten equation analysis in presence of UDPGA
T3 sequence (Q9HAW9 whole entry): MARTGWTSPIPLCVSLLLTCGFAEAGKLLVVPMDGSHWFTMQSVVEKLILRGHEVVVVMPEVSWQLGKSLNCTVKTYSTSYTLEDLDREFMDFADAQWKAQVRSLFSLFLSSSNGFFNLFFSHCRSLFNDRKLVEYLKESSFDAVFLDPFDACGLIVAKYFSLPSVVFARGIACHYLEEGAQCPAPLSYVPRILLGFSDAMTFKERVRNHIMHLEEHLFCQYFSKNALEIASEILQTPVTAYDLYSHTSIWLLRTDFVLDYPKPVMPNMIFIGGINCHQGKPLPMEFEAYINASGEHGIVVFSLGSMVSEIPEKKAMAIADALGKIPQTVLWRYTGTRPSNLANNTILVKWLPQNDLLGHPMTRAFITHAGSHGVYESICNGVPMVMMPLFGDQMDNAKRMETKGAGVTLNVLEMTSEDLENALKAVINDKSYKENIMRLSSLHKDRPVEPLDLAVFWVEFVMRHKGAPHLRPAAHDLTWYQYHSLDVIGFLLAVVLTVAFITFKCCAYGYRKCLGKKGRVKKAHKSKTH

[4] = molecular target: T3, UDP-glucuronosyltransferase 1A8; test: Drug metabolism assessed as recombinant human C-terminal His-tagged UGT1A8-mediated estriol-3-glucuronide formation at 200 uM after 15 to 60 mins by HPLC analysis in presence of UDPGA
Procedure, shortened: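 Screen at 200 µM substrate (DMSO, 10% final) with 5 or 50 µg UGT-enriched insect-cell membranes in 50 mM phosphate pH 7.4, 10 mM MgCl2, 5 mM UDPGA; 37°C, 15–60 min. Stopped with perchloric acid, then iced and centrifuged; glucuronides resolved by HPLC. Triplicates with no-UDPGA controls; ≤10% substrate consumed; rates normalized to relative UGT expression (UGT1A7 15.5, UGT1A8 1.4; UGT1A3 = 1.0).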

Drug metabolism [1]: metabolite_detected
Drug metabolism [2]: metabolite_detected
SMILES: C[C@]12CC[C@@H]3c4ccc(O)cc4CC[C@H]3[C@@H]1C[C@@H](O)[C@H]2O

Drug metabolism [3]: 0.5 pmol/min/mg
SMILES: C[C@]12CC[C@@H]3c4ccc(O)cc4CC[C@H]3[C@@H]1C[C@H](O)[C@@H]2O [EPIESTRIOL]

Drug metabolism [4]: metabolite_detected
SMILES: C[C@]12CC[C@@H]3c4ccc(O)cc4CC[C@H]3[C@@H]1C[C@@H](O)[C@@H]2O [ESTRIOL]
